In ChEMBL document CHEMBL1153602, “Photochemical electrocyclisation of 3-vinylindoles to pyrido[2,3-a]-, pyrido[4,3-a]- and thieno[2,3-a]-carbazoles: design, synthesis, DNA binding and antitumor cell cytotoxicity” (2009):
The source made the active and inactive calls. The calls are words filed in the database; no cut-off is given here.

What was measured:
[1] = biological target: DNA topoisomerase 2-alpha (Homo sapiens) (UniProt P11388); assay: Inhibition of human topoisomerase 2-mediated DNA relaxation assessed as double stranded break form by agarose gel electrophoresis
In short: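 Supercoiled pUC19 (130 ng) with compound at 20 or 50 µM, or etoposide as control, was incubated with human topoisomerase II (4 units) for 45 min at 37 °C in cleavage buffer. The reaction was stopped with 0.25% SDS plus proteinase K for 30 min at 50 °C. DNA forms were separated on 1% agarose containing ethidium bromide in TBE.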

[2] = system: HT-29; assay: Cell cycle arrest in human HT-29 cells assessed as accumulation at S phase at 10 uM after 24 hrs using PI staining by flow cytometry; format: functional
In short: (§1)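 HT-29 cells, 3×10^5 per sample in exponential growth, were exposed to graded drug concentrations for 24 h. Cells were then trypsinised, fixed in 70% ethanol and stained 30 min in the dark with propidium iodide (50 µg/ml) plus RNase (100 µg/ml). DNA content was measured by flow cytometry, quantifying cell-cycle phases and the sub-G1 fraction.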

[3] = system: HT-29; assay: Cell cycle arrest in human HT-29 cells assessed as accumulation at G2/M phase at 25 uM after 24 hrs using PI staining by flow cytometry; format: functional, cell-based; in short: as §1
[4] = system: HT-29; assay: Growth inhibition of human HT-29 cells by MTS assay; format: functional
In short: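 HT-29 cells, 3×10^3 per well, were seeded 24 h before treatment with compound at 1 nM–100 µM, run as 3 series of duplicate or triplicate points. After 72 h at 37 °C, MTS tetrazolium was added for 2 h and absorbance read at 492 nm. GC50 is the concentration halving cell number versus untreated control wells.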

[5] = system: Calf thymus DNA; assay: Binding affinity to calf thymus DNA assessed as change in melting temperature at a compound to DNA molar ratio of 0.1 by UV-vis spectroscopy; format: nucleic-acid assay; details: Bos taurus
In short: (§2)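 UV absorbance of DNA at 260 nm recorded every minute from 20 to 100 °C, ramping 1 °C/min in a thermostated quartz cell. Tm is taken as the midpoint of the hyperchromic transition. ΔTm = Tm(DNA+drug) − Tm(DNA alone). Calf-thymus DNA or poly(dAdT)2 was used at DNA/drug ratios from 0.1 to 1.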

[6] = system: Calf thymus DNA; assay: Binding affinity to calf thymus DNA assessed as change in melting temperature at a compound to DNA molar ratio of 0.25 by UV-vis spectroscopy; format: nucleic-acid assay; details: Bos taurus; in short: as §2
[7] = system: Calf thymus DNA; assay: Binding affinity to calf thymus DNA assessed as change in melting temperature at a compound to DNA molar ratio of 0.5 by UV-vis spectroscopy; format: nucleic-acid assay; details: Bos taurus; in short: as §2
[8] = system: Calf thymus DNA; assay: Binding affinity to calf thymus DNA assessed as change in melting temperature at a compound to DNA molar ratio of 1 by UV-vis spectroscopy; format: nucleic-acid assay; details: Bos taurus; in short: as §2
[9] = system: Nucleic Acid; assay: Binding affinity to poly(dA).poly(dT) duplex DNA assessed as change in thermal melting temperature at compound to DNA ratio of 0.1 by UV-vis spectroscopy; format: nucleic-acid assay
[10] = system: Nucleic Acid; assay: Binding affinity to poly(dA).poly(dT) duplex DNA assessed as change in thermal melting temperature at compound to DNA ratio of 0.25 by UV-vis spectroscopy; format: nucleic-acid assay
[11] = system: Nucleic Acid; assay: Binding affinity to poly(dA).poly(dT) duplex DNA assessed as change in thermal melting temperature at compound to DNA ratio of 0.5 by UV-vis spectroscopy; format: nucleic-acid assay
[12] = system: Nucleic Acid; assay: Binding affinity to poly(dA).poly(dT) duplex DNA assessed as change in thermal melting temperature at compound to DNA ratio of 1 by UV-vis spectroscopy; format: nucleic-acid assay
[13] = system: Calf thymus DNA; assay: Binding affinity to calf thymus DNA assessed as enhancement constant by fluorescence spectroscopy; format: nucleic-acid assay; details: Bos taurus
In short: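 Drug at a fixed 20 µM in 1 ml BPE buffer in a 10 mm quartz cuvette, titrated with CT-DNA at 10–200 µM base pairs. Excitation was set at each compound's own wavelength (276–319 nm). Constants came from Stern–Volmer plots of F0/F against CT-DNA concentration, with the slope taken as Ksv.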

[14] = system: Nucleic Acid; assay: Binding affinity to pBS 117bp DNA by DnaseI footprinting assay; format: nucleic-acid assay
In short: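 Ligand and fragment were pre-incubated 15 min at 37 °C, then digested with DNase I at 0.001 unit/ml in 20 mM NaCl, 2 mM MgCl2, 2 mM MnCl2, pH 7.3. Products were resolved on a denaturing 8% polyacrylamide/8 M urea gel, with a G-track marker.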

[15] = biological target: T1, DNA topoisomerase 1 (Homo sapiens) (UniProt P11387); assay: Inhibition of human topoisomerase 1-mediated DNA relaxation assessed as lack of nicking form by agarose gel electrophoresis
T1 sequence (whole entry): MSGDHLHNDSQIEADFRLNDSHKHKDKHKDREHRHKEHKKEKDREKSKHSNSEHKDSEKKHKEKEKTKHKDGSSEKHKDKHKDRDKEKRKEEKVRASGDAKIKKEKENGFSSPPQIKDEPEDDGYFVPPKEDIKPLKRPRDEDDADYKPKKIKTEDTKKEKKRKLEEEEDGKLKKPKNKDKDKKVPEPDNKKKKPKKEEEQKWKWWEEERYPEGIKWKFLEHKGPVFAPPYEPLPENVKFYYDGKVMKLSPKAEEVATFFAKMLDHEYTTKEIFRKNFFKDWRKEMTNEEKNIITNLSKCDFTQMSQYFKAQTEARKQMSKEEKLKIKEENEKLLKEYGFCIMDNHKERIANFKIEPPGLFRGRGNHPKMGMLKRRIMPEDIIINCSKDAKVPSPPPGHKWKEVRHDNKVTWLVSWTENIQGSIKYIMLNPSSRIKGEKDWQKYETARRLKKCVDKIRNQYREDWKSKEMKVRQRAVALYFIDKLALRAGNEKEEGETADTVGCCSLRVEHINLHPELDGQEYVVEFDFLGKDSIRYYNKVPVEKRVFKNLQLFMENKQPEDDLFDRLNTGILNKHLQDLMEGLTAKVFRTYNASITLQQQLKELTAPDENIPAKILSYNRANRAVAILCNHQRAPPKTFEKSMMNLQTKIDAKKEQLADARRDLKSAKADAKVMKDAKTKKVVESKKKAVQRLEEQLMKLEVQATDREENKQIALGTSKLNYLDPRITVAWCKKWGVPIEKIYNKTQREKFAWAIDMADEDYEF
In short: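 Supercoiled pUC19 (130 ng) was pre-incubated with compound at graded concentrations, or 20 or 50 µM in the cleavage assay. Human topoisomerase I (4 units) was then added for 45 min at 37 °C in 50 mM Tris pH 7.8, 50 mM KCl, 10 mM MgCl2, 1 mM DTT, 1 mM EDTA, 1 mM ATP. Camptothecin (20 µM) served as control. Samples ran on 1% agarose for 2 h at 120 V in TBE, with ethidium bromide either post-stained (relaxation) or included in the gel (cleavage).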

[16] = system: HT-29; assay: Cell cycle arrest in human HT-29 cells at 25 uM after 24 hrs using PI staining by flow cytometry
[17] = system: HT-29; assay: Cell cycle arrest in human HT-29 cells assessed as accumulation at G2/M phase after 24 hrs using PI staining by flow cytometry; format: functional, cell-based; in short: as §1
[18] = system: HT-29; assay: Cell cycle arrest in human HT-29 cells assessed as reduction of cells in G1 phase after 24 hrs using PI staining by flow cytometry; format: functional, cell-based; in short: as §1
[19] = system: HT-29; assay: Cell cycle arrest in human HT-29 cells assessed as accumulation at S phase at 25 uM after 24 hrs using PI staining by flow cytometry; format: functional; in short: as §1
[20] = system: HT-29; assay: Growth inhibition of human HT-29 cells after 48 hrs by sulforhodamine B protein assay; format: functional; details: HT-29, 48 h
In short: (§3)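 NCI 60-cell-line screen. Dose–response used at least five concentrations in 10-fold dilutions with 48 h continuous drug exposure. Growth was estimated by sulforhodamine B protein staining. GI50 is the molar concentration giving 50% growth inhibition versus control.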

[21] = system: CCRF-CEM; assay: Growth inhibition of human CCRF-CEM cells after 48 hrs by sulforhodamine B protein assay; format: functional; in short: as §3
[22] = system: COLO 205; assay: Growth inhibition of human COLO205 cells after 48 hrs by sulforhodamine B protein assay; format: functional; details: COLO 205, 48 h; in short: as §3
[23] = system: ACHN; assay: Growth inhibition of human ACHN cells after 48 hrs by sulforhodamine B protein assay; format: functional; in short: as §3

Sequence of DNA topoisomerase 2-alpha (Homo sapiens) (P11388 whole entry): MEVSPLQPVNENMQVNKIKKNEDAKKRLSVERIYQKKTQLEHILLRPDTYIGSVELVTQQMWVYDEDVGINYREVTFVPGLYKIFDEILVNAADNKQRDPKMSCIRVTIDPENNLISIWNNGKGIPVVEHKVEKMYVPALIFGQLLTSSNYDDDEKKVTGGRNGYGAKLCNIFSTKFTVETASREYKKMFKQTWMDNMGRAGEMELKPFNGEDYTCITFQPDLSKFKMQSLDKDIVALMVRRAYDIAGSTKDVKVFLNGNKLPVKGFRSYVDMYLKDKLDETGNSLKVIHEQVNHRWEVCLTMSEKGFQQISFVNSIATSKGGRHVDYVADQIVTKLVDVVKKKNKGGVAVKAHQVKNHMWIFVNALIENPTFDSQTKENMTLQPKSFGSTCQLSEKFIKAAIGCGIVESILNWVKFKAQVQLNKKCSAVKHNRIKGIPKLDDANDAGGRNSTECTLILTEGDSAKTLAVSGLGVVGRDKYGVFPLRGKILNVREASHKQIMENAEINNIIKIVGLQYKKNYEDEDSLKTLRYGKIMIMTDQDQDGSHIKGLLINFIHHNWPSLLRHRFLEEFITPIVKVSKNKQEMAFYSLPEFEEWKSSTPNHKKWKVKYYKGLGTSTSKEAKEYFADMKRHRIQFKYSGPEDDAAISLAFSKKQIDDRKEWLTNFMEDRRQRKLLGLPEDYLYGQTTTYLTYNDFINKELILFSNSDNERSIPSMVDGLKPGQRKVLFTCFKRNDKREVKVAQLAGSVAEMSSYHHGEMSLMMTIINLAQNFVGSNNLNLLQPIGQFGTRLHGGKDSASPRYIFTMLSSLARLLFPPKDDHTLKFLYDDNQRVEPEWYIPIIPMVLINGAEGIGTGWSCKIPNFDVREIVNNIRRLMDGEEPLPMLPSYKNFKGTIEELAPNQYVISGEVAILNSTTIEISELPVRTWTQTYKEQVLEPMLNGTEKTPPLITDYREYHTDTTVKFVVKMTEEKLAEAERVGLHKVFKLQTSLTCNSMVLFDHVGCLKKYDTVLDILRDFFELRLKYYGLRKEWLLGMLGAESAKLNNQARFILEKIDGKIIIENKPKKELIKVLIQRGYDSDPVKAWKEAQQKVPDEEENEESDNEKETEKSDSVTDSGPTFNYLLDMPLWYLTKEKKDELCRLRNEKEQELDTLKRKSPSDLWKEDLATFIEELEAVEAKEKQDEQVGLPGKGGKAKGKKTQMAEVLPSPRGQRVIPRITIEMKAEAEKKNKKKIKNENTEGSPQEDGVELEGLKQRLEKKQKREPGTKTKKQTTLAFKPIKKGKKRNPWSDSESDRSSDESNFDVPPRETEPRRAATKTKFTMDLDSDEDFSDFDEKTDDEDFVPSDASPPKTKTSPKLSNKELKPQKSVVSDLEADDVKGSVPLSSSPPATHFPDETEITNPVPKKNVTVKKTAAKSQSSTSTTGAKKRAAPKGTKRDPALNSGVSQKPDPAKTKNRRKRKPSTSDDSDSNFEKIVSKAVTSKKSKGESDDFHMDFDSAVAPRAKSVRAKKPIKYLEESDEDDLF

| SMILES | Activity [1] | GI50 [4] | ΔTm [5] | ΔTm [6] | ΔTm [7] | ΔTm [8] | ΔTm [9] | ΔTm [10] | ΔTm [11] | ΔTm [12] | Activity [13] | Activity [14] | Activity [15] | also measured |
| --- | --- | --- | --- | --- | --- | --- | --- | --- | --- | --- | --- | --- | --- | --- |
| COc1cc([C@@H]2c3cc4c(cc3[C@@H](O[C@@H]3O[C@@H]5CO[C@@H](C)O[C@H]5[C@H](O)[C@H]3O)[C@H]3COC(=O)[C@H]23)OCO4)cc(OC)c1O | Active |  |  |  |  |  |  |  |  |  |  |  |  |  |
| CN(C)CCCNC(=O)c1cc2c3cc(Cl)ccc3[nH]c2c2ncccc12 | Active | 9.23 µM | 3 °C | 7.4 °C | 8.8 °C | 13.2 °C | 6.1 °C | 9.2 °C | 20.4 °C | 27.8 °C | 4.84 ×10³ /M | Active | Active | Activity [2]: 26.1%; Activity [3]: Active; Activity [16]: Active |
| CN(C)CCCNC(=O)c1cc2c3ccccc3[nH]c2c2ncccc12 | Active | 10.1 µM | 0 °C | 4.4 °C | 4.4 °C | 7.3 °C | 2.9 °C | 8.9 °C | 11.6 °C | 17.5 °C | 5.94 ×10² /M | Active | Active | Activity [17]: Active; Activity [18]: Active; Activity [19]: 31.7%; GI50 ([20]; read-out: GI50): 10.3 µM; GI50 ([20]; read-out: pGI50 (converted)): 1.02 µM; GI50 ([21]; read-out: GI50): 4.31 µM; GI50 ([21]; read-out: pGI50 (converted)): 4.27 µM; GI50 ([22]; read-out: GI50): 4.43 µM; GI50 ([22]; read-out: pGI50 (converted)): 4.47 µM; GI50 ([23]; read-out: GI50): 5.24 µM; GI50 ([23]; read-out: pGI50 (converted)): 5.25 µM |
| O=C(NCCCN1CCOCC1)c1cc2c3cccc(Cl)c3[nH]c2c2ncccc12 |  |  | 0 °C | 0.7 °C | 0.4 °C | 0.6 °C | 2.1 °C | 3.9 °C | 5.3 °C | 5.3 °C |  | inactive |  |  |
